The nature of data set [1]: Reaction kinetics of acrolein–azide 1,3-dipolar cycloaddition. The format is physicochemical.
The subject of data set [2] is A549 cell xenograft-bearing nude mice. The data set can be described thus: Intravenous therapy of xenograft mice. In kind it is in vivo, mouse. The settings on record: 240 nmol; for survival: every three days for ten days; for tumor growth: every three days for ten days (four injections). The method in brief:
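Nude mice bearing A549 xenografts were injected intravenously every three days over ten days, four injections in total, at twice the intratumoral concentration. Comparison groups matched the intratumoral study. Tumour growth and body weight were monitored.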

Data set [3] has the same test system. The data set can be described thus: Intratumor therapy of xenograft mice. The format is in vivo, mouse. The settings on record: intratumoral, 120 nmol. The method in brief:
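Nude mice bearing A549 xenografts received intratumoral injections once daily for 12 days. Comparison groups were vehicle, the azide control, the phenyl-azide conjugate and free drug. Tumour growth, body weight and survival were monitored.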

The nature of data set [4]: In vivo drug release analysis. Details: species or system mouse. The settings on record: two hours after intratumoral administration. The procedure, abridged:
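A549 xenograft-bearing nude mice were dosed intratumorally. Two hours later, tumour and urine extracts were analysed by RP-HPLC for intact prodrug and free drug.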

This is an account of results in article PMC8873552 (Chemical Science, 2021).

For the compound `[N-]=[N+]=Nc1ccccc1` [Compound 1a, phenyl azide], in data set [1] (formation of triazoline 3a), the “second-order rate constant (k), reaction with acrolein to give triazoline 3a” value came to 0.039 M⁻¹ min⁻¹.

With `CC(C)c1cccc(C(C)C)c1N=[N+]=[N-]` [Compound 1d, 2,6-diisopropylphenyl azide], the “second-order rate constant (k), formation of 4-formyl-1,2,3-triazole 4d” value in data set [1] (formation of 4d) turned out to be 0.057 M⁻¹ min⁻¹. Also, the “second-order rate constant (k), reaction with acrolein to give heterocycle 6” value in data set [1] (formation of heterocycle 6) stood at 0.38 M⁻¹ min⁻¹. Also, in data set [1] (times faster), the “rate ratio, formation of heterocycle 6 versus 4-formyl-1,2,3-triazole 4d” value came out at 6.6 times. Further, the “rate constant ratio, 1d to heterocycle 6 versus 1a to triazoline 3a” value in data set [1] (times higher) worked out at 9.7 times.

As for `Cc1cc(C(C)C)c(N=[N+]=[N-])c(C(C)C)c1` [Compound 9, 4-methyl-2,6-diisopropyl-phenyl azide], the tumor size was found to be 800 mm^3 in data set [2] (by two weeks) and 900 mm^3 in data set [3] (in two weeks). The survival result is given as “survived less than three weeks after treatment” in data set [2] and “survived less than twelve days after treatment” in data set [3] (every day for 12 days). Moreover, the tumor growth result in data set [2] is on record as “does not have any effect”; in data set [3] (every day for 12 days), “does not retard the tumor growth”.

For the compound `CO[C@@]12[C@H](COC(N)=O)C3=C(C(=O)C(C)=C(N)C3=O)N1C[C@@H]1N[C@@H]12` [MMC, mitomycin C], the body weight entry in data set [2] (every three days) is recorded as “the body weight loss was very drastic”. Moreover, in data set [2], the survival result was “could not survive before the fourth injection” and the tumor growth entry is listed as “significantly inhibited tumor growth”. Further, the inflammation result in data set [2] (tenth day of treatment) is listed as “inflammation in the tail area”. Further, in data set [3] (every day for 12 days), the body weight entry is given as “more body weight loss”, the survival result was “survived less than five days after treatment” and the tumor growth result was “significantly inhibits tumor growth”. Also, the “inflammation and ADRs” value in data set [3] (post-treatment day 4) was “inflammation on the whole body”. Moreover, in data set [4], the “compound detected in tumor extract” value is on record as “the free drug could not be detected from the tumor” and the “compound detected in urine extract” value was “the secreted MMC drug was present in the urine”.
